In brackets after ≈: the same amount, converted by molar mass.
Columns and labels:
Format in all cases: functional
[1] = tested on: Radical scavenging activity; experiment: Antioxidant activity assessed as DPPH radical scavenging activity in ethanol solution at 10 ug/mL
Method in brief: (§1)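 Compound dissolved in ethanol, then ethanolic DPPH added. Incubated 30 min in the dark. DPPH decrease read as absorbance at 517 nm against an ethanol blank, with ascorbic acid as reference. % activity = [(A0 − Ai)/A0] × 100, where A0 is absorbance without compound and Ai with compound. IC50 taken from activity across concentrations.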

[2] = tested on: Radical scavenging activity; experiment: Antioxidant activity assessed as DPPH radical scavenging activity in ethanol solution at 50 ug/mL; method in brief: as §1
[3] = tested on: Radical scavenging activity; experiment: Antioxidant activity assessed as DPPH radical scavenging activity in ethanol solution at 25 ug/mL; method in brief: as §1
[4] = tested on: Radical scavenging activity; experiment: Antioxidant activity assessed as DPPH radical scavenging activity in ethanol solution; method in brief: as §1
[5] = tested on: Radical scavenging activity; experiment: Antioxidant activity assessed as DPPH radical scavenging activity in ethanol solution at 100 ug/mL; method in brief: as §1
[6] = tested on: Radical scavenging activity; experiment: Antioxidant activity assessed as DPPH radical scavenging activity in ethanol solution at 5 ug/mL; method in brief: as §1

SMILES | IC50 [4] [µg/mL] | Activity [1] [%] | Activity [2] [%] | Activity [3] [%] | Activity [5] [%] | Activity [6] [%]
CCc1ccc(/C=N/c2cc(C)c(O)cc2C(C)C)cc1 | 25.34 (≈ 90.1 µM) | 42.1 | 75.2 | 61.3 | 82.3 | 23.4
Cc1ccc(/C=N/c2cc(C)c(O)cc2C(C)C)cc1 | 25.58 (≈ 95.7 µM) | 44.9 | 73.4 | 60.7 | 81.3 | 22.1
Cc1cc(/N=C/c2ccc(F)cc2)c(C(C)C)cc1O | 32.52 (≈ 120 µM) | 41.1 | 66.3 | 58.8 | 73.7 | 22.5
Cc1cc(O)c(C(C)(C)C)cc1/N=C/c1ccc(Br)cc1 | 20.36 (≈ 58.8 µM) | 43.9 | 74.2 | 59.4 | 81.1 | 32.8
Cc1cc(/N=C/c2ccc3c(c2)OCO3)c(C(C)C)cc1O | 16.58 (≈ 55.8 µM) | 45.4 | 77.5 | 68.6 | 88.8 | 28.8
Cc1cc(O)c(C(C)(C)C)cc1/N=C/c1ccc(C(C)C)cc1 | 19.42 (≈ 62.8 µM) | 45.9 | 74 | 64 | 86.4 | 28.7
Cc1cc(O)c(C(C)(C)C)cc1/N=C/c1ccc(C(C)(C)C)cc1 | 20.05 (≈ 62 µM) | 45.6 | 73 | 65.2 | 86.7 | 27.5
Cc1cc(/N=C/c2ccc(C(C)C)cc2)c(C(C)C)cc1O | 21.08 (≈ 71.4 µM) | 49.5 | 72.4 | 61.7 | 78 | 25.8
CCCc1ccc(/C=N/c2cc(C(C)(C)C)c(O)cc2C)cc1 | 21.12 (≈ 68.2 µM) | 45.8 | 70.8 | 62.9 | 84 | 28.6
Cc1cc(O)c(C(C)(C)C)cc1/N=C/c1ccc(F)cc1 | 26.96 (≈ 94.5 µM) | 41.8 | 72 | 57 | 75.3 | 28.5
Cc1ccc(/C=N/c2cc(C(C)(C)C)c(O)cc2C)cc1 | 24.32 (≈ 86.4 µM) | 48.4 | 69.6 | 57.7 | 75.7 | 27.2
Cc1cc(/N=C/c2ccc(C(C)(C)C)cc2)c(C(C)C)cc1O | 21.89 (≈ 70.7 µM) | 49.9 | 70.2 | 62.1 | 79.2 | 25

The next lines start with results.

IC50 [4] [µg/mL] | SMILES | Activity [1] [%] | Activity [2] [%] | Activity [3] [%] | Activity [5] [%] | Activity [6] [%]
11.95 (≈ 40.2 µM) | Cc1cc(O)c(C(C)C)cc1/N=C/c1ccc2c(c1)OCO2 | 48 | 82.5 | 74.5 | 89.5 | 27.3
24.29 (≈ 84.4 µM) | Cc1cc(/N=C/c2ccc(Cl)cc2)c(C(C)C)cc1O | 47.3 | 68 | 59.6 | 75.6 | 27.8
21.62 (≈ 76.8 µM) | CCc1ccc(/C=N/c2cc(C(C)C)c(O)cc2C)cc1 | 43 | 72.4 | 64.7 | 77 | 28.8
18.6 (≈ 69.6 µM) | Cc1cc(O)c(C(C)(C)C)cc1/N=C/c1ccccc1 | 49.6 | 75.7 | 61.1 | 87 | 28
23.77 (≈ 71.5 µM) | Cc1cc(/N=C/c2ccc(Br)cc2)c(C(C)C)cc1O | 45.4 | 64.5 | 63.1 | 79.9 | 28.8
23.86 (≈ 93.8 µM) | Cc1cc(O)c(C(C)C)cc1/N=C/c1ccccn1 | 43.6 | 74.6 | 58.4 | 92.8 | 25.5
32.76 (≈ 129 µM) | Cc1cc(/N=C/c2cccnc2)c(C(C)C)cc1O | 34.2 | 71.1 | 61.9 | 73.8 | 21.8
37.8 (≈ 149 µM) | Cc1cc(O)c(C(C)C)cc1/N=C/c1cccnc1 | 38.9 | 68.2 | 48 | 79 | 16.5
25.59 (≈ 94.3 µM) | Cc1cc(O)c(C(C)C)cc1/N=C/c1ccc(F)cc1 | 44.1 | 73.2 | 62.9 | 79.2 | 21.7
63.03 (≈ 211 µM) | Cc1cc(O)c(C(C)C)cc1/N=C/c1ccc([N+](=O)[O-])cc1 | 17.6 | 50.9 | 36.2 | 65.3 | 10.3

Source: ChEMBL document CHEMBL2311257, “Synthesis and antioxidant activity of thymol and carvacrol based Schiff bases” (Bioorg Med Chem Lett, 2013)
